Molecules are shown by their SMILES. Converted amounts (≈) assume the structure as drawn.

For experiment [1], the system named is Mycobacterium kansasii. The experiment is described as follows: In vitro activity against Mycobacterium. kansasii (strain type-SWK).at pH 5.8. Type of experiment: functional. A digest of the protocol: (§1)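 Pyrazinamide-resistant isolate SWK tested on Middlebrook 7H10 agar plus 10% OADC adjusted to pH 5.8. Compartmented plates hold 2-fold dilutions from 200 to 3.12 µg/mL, prepared 24–48 h before use and kept at 4 °C, with a drug-free compartment. Incubation was 37 °C for 4 weeks. MIC is the lowest level causing 99% (2 log) growth inhibition.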

Experiment [2] deals with Mycobacterium tuberculosis. Briefly: In vitro activity against Mycobacterium. tuberculosis (strain type-ATCC 35828)at pH 6.6. Format: functional. A digest of the protocol: (§2)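 Twofold serial dilutions (200–3.12 µg/mL) in 7H10 agar with 10% OADC enrichment at pH 6.6, in compartmented plates. Plates were stored at 4 °C and used within 24–48 h. A no-drug compartment served as control for each isolate. Plates were incubated for 4 weeks at 37 °C. MIC was the lowest concentration giving 99% (2 log) growth inhibition.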

Experiment [3] deals with Mycobacterium tuberculosis. Briefly: In vitro activity against Mycobacterium. tuberculosis (strain type-ATCC 35828)at pH 5.8. Type of experiment: functional. A digest of the protocol: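 Middlebrook 7H10 agar plus 10% OADC at pH 5.8 in compartmented plates, with serial twofold dilutions from 200 to 3.12 µg/mL. Plates were prepared 24–48 h before use and stored at 4 °C. A drug-free compartment was included per isolate. Incubation was 37 °C for 4 weeks. MIC was the lowest level producing 99% (2 log) inhibition of growth.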

The test system of experiment [4] is Mycobacterium tuberculosis. Briefly: In vitro activity against Mycobacterium. tuberculosis (strain type-H37Rv) at pH 5.8. Format: functional.
Experiment [5] concerns Mycobacterium tuberculosis. The experiment is described as follows: (§3) In vitro activity against Mycobacterium. tuberculosis (strain type-H37Rv) at pH 6.6. Format: functional.
Experiment [6] has as its system Mycobacterium tuberculosis. Briefly: In vitro activity against Mycobacterium. tuberculosis (strain type-BUR)at pH 5.8. Format: functional.
For experiment [7], the system named is Mycobacterium kansasii. The experiment is described as follows: In vitro activity against Mycobacterium. kansasii (strain type-SWK).at pH 6.6. Type of experiment: functional. A digest of the protocol:
(§4)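 MIC for pyrazinamide-resistant isolate SWK by agar dilution in Middlebrook 7H10 with 10% OADC at pH 6.6. Serial 2-fold dilutions run 200–3.12 µg/mL in compartmented plates prepared 24–48 h in advance and stored at 4 °C. A drug-free control is included. Plates were held at 37 °C for 4 weeks. The endpoint is 99% (2 log) inhibition of growth.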

The subject of experiment [8] is Mycobacterium kansasii. Briefly: In vitro activity against Mycobacterium. kansasii (strain type-SWK) […]. Type of experiment: functional.
Experiment [9] concerns Mycobacterium kansasii. The experiment is described as follows: In vitro activity against Mycobacterium strain SCH (Mycobacterium kansasii). Format: functional. Summed up: (§5)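 Agar dilution MIC against pyrazinamide-resistant clinical isolates on Middlebrook 7H10 agar with 10% OADC at pH 5.8 or pH 6.6. Serial 2-fold dilutions span 200–3.12 µg/mL in compartmented plates made 24–48 h ahead and stored at 4 °C. Each isolate has a drug-free control. Plates were incubated at 37 °C for 4 weeks. MIC is the lowest concentration giving 99% (2 log) growth inhibition.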

Experiment [10] concerns Mycobacterium tuberculosis. Briefly: In vitro activity against Mycobacterium strain CES (Mycobacterium tuberculosis). Format: functional. Summed up: (§6)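 Agar dilution in compartmented plates of Middlebrook 7H10 agar with 10% OADC, adjusted to pH 5.8 or pH 6.6. Twofold compound dilutions spanned 200–3.12 µg/mL. Plates were made 24–48 h ahead and held at 4 °C. MIC (µg/mL) was the lowest concentration giving 99% (2 log) growth inhibition.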

In experiment [11] the test system is Mycobacterium kansasii. Briefly: In vitro activity against Mycobacterium strain SWK (Mycobacterium kansasii). Type of experiment: functional. A digest of the protocol:
as §5

For experiment [12], the system named is Mycobacterium tuberculosis. Briefly: In vitro activity against Mycobacterium strain DOU (Mycobacterium tuberculosis). Type of experiment: functional. Summed up: as §6
Experiment [13] concerns Mycobacterium tuberculosis. The experiment is described as follows: In vitro activity against Mycobacterium strain ING (Mycobacterium tuberculosis). Format: functional. Summed up: as §6
For experiment [14], the system named is Mycobacterium tuberculosis. Briefly: In vitro activity against Mycobacterium strain BAK (Mycobacterium tuberculosis). Format: functional.
Experiment [15] deals with Mycobacterium tuberculosis. Briefly: In vitro activity against Mycobacterium strain BUR (Mycobacterium tuberculosis). Type of experiment: functional. A digest of the protocol: as §6
Experiment [16] has as its system Mycobacterium tuberculosis. The experiment is described as follows: In vitro activity against Mycobacterium strain ATCC 35828 (Mycobacterium tuberculosis). Format: functional. Summed up: as §6
The test system of experiment [17] is Mycobacterium tuberculosis. Briefly: In vitro activity against Mycobacterium strain LEL (Mycobacterium tuberculosis). Type of experiment: functional.
Experiment [18] has as its system Mycobacterium tuberculosis. The experiment is described as follows: In vitro activity against Mycobacterium strain DOL (Mycobacterium tuberculosis). Type of experiment: functional.
The subject of experiment [19] is Mycobacterium tuberculosis. The experiment is described as follows: In vitro activity against Mycobacterium strain DUB (Mycobacterium tuberculosis). Type of experiment: functional.
Experiment [20] relates to Mycobacterium tuberculosis. The experiment is described as follows: In vitro activity against Mycobacterium strain WOO (Mycobacterium tuberculosis). Type of experiment: functional. Summed up: as §6
Experiment [21] deals with Mycobacterium tuberculosis. The experiment is described as follows: (§7) In vitro activity against Mycobacterium strain GLA (Mycobacterium tuberculosis). Format: functional.
In experiment [22] the test system is Mycobacterium tuberculosis. The experiment is described as follows: In vitro activity against Mycobacterium strain MCQ (Mycobacterium tuberculosis). Type of experiment: functional. A digest of the protocol: as §6
Experiment [23] relates to Mycobacterium tuberculosis. The experiment is described as follows: In vitro activity against Mycobacterium. tuberculosis (strain type-BUR)at pH 6.6. Type of experiment: functional. A digest of the protocol: as §2
The subject of experiment [24] is Mycobacterium kansasii. Briefly: In vitro activity against Mycobacterium. kansasii (strain type-SWK)at pH 5.8. Format: functional. Summed up:
as §1

For experiment [25], the system named is Mycobacterium tuberculosis. Briefly: In vitro activity against Mycobacterium strain SMA (Mycobacterium tuberculosis). Format: functional.
Experiment [26] concerns Mycobacterium kansasii. Briefly: In vitro activity against Mycobacterium. kansasii (strain type-SWK)at pH 6.6. Type of experiment: functional. A digest of the protocol: as §4
Experiment [27] has as its system Mycobacterium tuberculosis. The description is as §7.
The subject of experiment [28] is Mycobacterium tuberculosis. Briefly: In vitro activity against Mycobacterium. tuberculosis (strain type-ATCC 35828) at pH 6.6. Format: functional. A digest of the protocol: as §2
The test system of experiment [29] is Mycobacterium tuberculosis. The experiment is described as §3. Format: functional. Summed up:
as §2
This is another data set of the same source.

Experiment [30] has as its system Mycobacterium kansasii. Briefly: In vitro activity against Mycobacterium. kansasii (strain type-SWK) pH 6.6. Format: functional. Summed up: as §4
The mark [31] stands for this setting: Mycobacterium tuberculosis, read-out: MIC.

On to `O=C(Oc1ccc([N+](=O)[O-])cc1)c1cnccn1`, for which the MIC in the experiment on Mycobacterium kansasii [1] came out at 25 µg/mL (≈ 102 µM); in experiment [2] it was 200 µg/mL (≈ 816 µM); in experiment [3] it was 25 µg/mL (≈ 102 µM); in experiment [4] (setting [31]), 12.5 µg/mL (≈ 51 µM); in experiment [5] (setting [31]), 50 µg/mL (≈ 204 µM); in experiment [6] (setting [31]) it was 12.5 µg/mL (≈ 51 µM). The compound further had an MIC against Mycobacterium kansasii [7] of 200 µg/mL (≈ 816 µM).
Regarding `O=C(OCCCl)c1cnccn1`, the minimum inhibitory concentration (MIC) in [3] is 25 µg/mL (≈ 134 µM); against Mycobacterium kansasii [8], 25 µg/mL (≈ 134 µM); in experiment [6] (setting [31]), 6.25 µg/mL (≈ 33.5 µM).
On to `Cc1ccc(OC(=O)c2cnccn2)cc1`, for which the minimal inhibitory concentration (MIC) with Mycobacterium kansasii [9] was 12.5 µg/mL (≈ 58.4 µM); in experiment [10] it was 12.5 µg/mL (≈ 58.4 µM); with Mycobacterium kansasii [11], 12.5 µg/mL (≈ 58.4 µM); in experiment [12] it was 12.5 µg/mL (≈ 58.4 µM); in experiment [13], 25 µg/mL (≈ 117 µM); in experiment [14], 12.5 µg/mL (≈ 58.4 µM). Also, the MIC worked out at 12.5 µg/mL (≈ 58.4 µM) in experiment [15]; 12.5 µg/mL (≈ 58.4 µM) in [16]; 12.5 µg/mL (≈ 58.4 µM) in [17]; 200 µg/mL (≈ 934 µM) in experiment [2]; 6.25 µg/mL (≈ 29.2 µM) in [18] (setting [31]); 12.5 µg/mL (≈ 58.4 µM) in experiment [3]. Further, the MIC in experiment [19] (setting [31]) is 25 µg/mL (≈ 117 µM); in [4] it was 12.5 µg/mL (≈ 58.4 µM); in experiment [5], 25 µg/mL (≈ 117 µM); in [20] it was 25 µg/mL (≈ 117 µM); in experiment [21], 6.25 µg/mL (≈ 29.2 µM); in [22] it was 6.25 µg/mL (≈ 29.2 µM). The MIC in experiment [23] amounted to 100 µg/mL (≈ 467 µM); with Mycobacterium kansasii [24], 12.5 µg/mL (≈ 58.4 µM); in experiment [6], 12.5 µg/mL (≈ 58.4 µM); in experiment [25] (setting [31]), 25 µg/mL (≈ 117 µM); in the experiment with Mycobacterium kansasii [26], 200 µg/mL (≈ 934 µM).
Consider `C=CCOC(=O)c1cnccn1`, for which the MIC is 6.25 µg/mL (≈ 38.1 µM) against Mycobacterium kansasii [9]; less than 3.12 µg/mL in [10]; 6.25 µg/mL (≈ 38.1 µM) with Mycobacterium kansasii [11]; 6.25 µg/mL (≈ 38.1 µM) in [27]; 3.12 µg/mL (≈ 19 µM) in experiment [12]; 3.12 µg/mL (≈ 19 µM) in [13]. For the same compound, the MIC in [14] (setting [31]) is 3.12 µg/mL (≈ 19 µM); in experiment [15], 6.25 µg/mL (≈ 38.1 µM); in experiment [16] it was 6.25 µg/mL (≈ 38.1 µM); in experiment [17], 3.12 µg/mL (≈ 19 µM); in experiment [2], 200 µg/mL (≈ 1220 µM); in experiment [18] (setting [31]) it was less than 3.12 µg/mL. The MIC in experiment [3] is 6.25 µg/mL (≈ 38.1 µM); in experiment [19] it was 6.25 µg/mL (≈ 38.1 µM); in [4] (setting [31]) it was less than 3.12 µg/mL; in [5] (setting [31]) it was 200 µg/mL (≈ 1220 µM); in experiment [20], 6.25 µg/mL (≈ 38.1 µM); in experiment [22], less than 3.12 µg/mL. Besides, the MIC was less than 3.12 µg/mL in the experiment with Mycobacterium kansasii [24], 6.25 µg/mL (≈ 38.1 µM) in experiment [6], 3.12 µg/mL (≈ 19 µM) in [25] and 12.5 µg/mL (≈ 76.1 µM) with Mycobacterium kansasii [26].
For the compound `O=C(Oc1c(F)c(F)c(F)c(F)c1F)c1cnccn1`, the MIC against Mycobacterium kansasii [1] was 25 µg/mL (≈ 86.2 µM); in [2], 100 µg/mL (≈ 345 µM); in [3] it was 12.5 µg/mL (≈ 43.1 µM); in experiment [4] (setting [31]), 12.5 µg/mL (≈ 43.1 µM); in experiment [5] (setting [31]), 100 µg/mL (≈ 345 µM); with Mycobacterium kansasii [7], more than 200 µg/mL.
`O=C(OCC(F)(F)F)c1cnccn1`: the MIC in the experiment with Mycobacterium kansasii [9] is 25 µg/mL (≈ 121 µM); in experiment [10] it was 12.5 µg/mL (≈ 60.6 µM); in [28] it was more than 200 µg/mL; with Mycobacterium kansasii [11] it was 200 µg/mL (≈ 970 µM); in experiment [12] it was 100 µg/mL (≈ 485 µM); in [13] it was 25 µg/mL (≈ 121 µM). Also, the MIC in [14] (setting [31]) was determined as 25 µg/mL (≈ 121 µM); in experiment [29], 100 µg/mL (≈ 485 µM); in experiment [15], 25 µg/mL (≈ 121 µM); in experiment [16], 25 µg/mL (≈ 121 µM); in [17] it was 50 µg/mL (≈ 243 µM); in experiment [18], 25 µg/mL (≈ 121 µM). Further, the MIC in experiment [3] was 25 µg/mL (≈ 121 µM); in [19] (setting [31]) it was 25 µg/mL (≈ 121 µM); in experiment [4] (setting [31]), 25 µg/mL (≈ 121 µM); in experiment [20], 25 µg/mL (≈ 121 µM); in experiment [21] (setting [31]), 12.5 µg/mL (≈ 60.6 µM); against Mycobacterium kansasii [30] it was more than 200 µg/mL. The MIC in [22] came out at 25 µg/mL (≈ 121 µM); against Mycobacterium kansasii [24] it was 100 µg/mL (≈ 485 µM); in experiment [6] (setting [31]), 25 µg/mL (≈ 121 µM); in experiment [25], 25 µg/mL (≈ 121 µM).
Regarding `CC(C)(C)c1ccc(OC(=O)c2cnccn2)cc1`, the MIC in experiment [2] came out at 25 µg/mL (≈ 97.5 µM); in experiment [3], 25 µg/mL (≈ 97.5 µM); in experiment [23] it was 50 µg/mL (≈ 195 µM); against Mycobacterium kansasii [24], 25 µg/mL (≈ 97.5 µM); in [6] (setting [31]) it was 25 µg/mL (≈ 97.5 µM).

What is called MIC is the smallest concentration in the dilution series that meets the test's criterion for growth inhibition.
